Where two headings read alike, the source gives them in different places. One block for each compound: values may come before it.
How the values were obtained:
B^0AT1 = conditions: substrate; cited from earlier work
B^0AT1 (SLC6A19) [1] = molecular target: T1, B^0AT1 (SLC6A19) (Homo sapiens, UniProt Q695T7); conditions: read-out: IC50 range of initially identified inhibitors; cited from earlier work
T1 sequence (Q695T7 1-634): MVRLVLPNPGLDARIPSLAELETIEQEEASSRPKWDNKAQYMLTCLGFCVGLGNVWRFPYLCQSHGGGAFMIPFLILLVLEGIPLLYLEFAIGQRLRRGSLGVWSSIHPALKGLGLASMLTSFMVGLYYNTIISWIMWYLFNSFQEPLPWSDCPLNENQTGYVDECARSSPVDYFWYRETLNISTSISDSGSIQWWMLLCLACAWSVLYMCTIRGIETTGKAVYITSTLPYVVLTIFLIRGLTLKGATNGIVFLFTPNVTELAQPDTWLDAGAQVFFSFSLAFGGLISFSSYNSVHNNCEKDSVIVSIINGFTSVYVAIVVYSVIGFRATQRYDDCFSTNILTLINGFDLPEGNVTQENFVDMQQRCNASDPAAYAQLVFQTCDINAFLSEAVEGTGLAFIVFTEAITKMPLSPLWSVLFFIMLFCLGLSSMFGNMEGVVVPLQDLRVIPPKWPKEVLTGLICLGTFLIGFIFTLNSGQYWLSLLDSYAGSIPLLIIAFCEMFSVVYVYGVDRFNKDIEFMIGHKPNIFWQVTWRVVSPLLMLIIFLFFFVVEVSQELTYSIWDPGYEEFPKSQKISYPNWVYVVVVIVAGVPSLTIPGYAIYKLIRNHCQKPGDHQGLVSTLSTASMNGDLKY
T1 sequence (Q9HBJ8 15-222 partner): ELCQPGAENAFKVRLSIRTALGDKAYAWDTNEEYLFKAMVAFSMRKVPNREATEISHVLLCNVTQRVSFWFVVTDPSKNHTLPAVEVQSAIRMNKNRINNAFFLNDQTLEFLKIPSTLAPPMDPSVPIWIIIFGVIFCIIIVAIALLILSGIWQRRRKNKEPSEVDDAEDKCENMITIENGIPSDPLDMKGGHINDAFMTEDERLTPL

B^0AT1 (SLC6A19) [2] = molecular target: T1, B^0AT1 (SLC6A19); experiment: FLIPR membrane potential transport assay in CHO-BC cells; assay type: cell-based; conditions: read-out: inhibition at 30 µM
In short: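 CHO cells (Flp-In) stably expressing B0AT1 with collectrin, passages <10, seeded at 60,000 cells/well overnight. Washed three times in HBSS + 5 mM glucose, pH 7.5. Preincubated 30 min at room temperature with test compound plus membrane-potential dye. Read fluorescence (ex 530/em 565 nm) every 10 s before and after adding L-leucine to 1.5 mM final, at room temperature.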

B^0AT1 (SLC6A19) [3] = molecular target: T1, B^0AT1 (SLC6A19); experiment: Optimized radioactive L-[14C]leucine uptake; assay type: cell-based

Compound: N[C@@H](Cc1c[nH]c2ccccc12)C(=O)O [L-tryptophan]
Vmax relative to that of L-methionine (B^0AT1): 10%

Compound: CN1[C@@H]2CC[C@H]1C[C@@H](OC(c1ccccc1)c1ccccc1)C2 [benztropine]
IC50 (B^0AT1 (SLC6A19) [1]): 10 to 100 µM

Compound: CS(=O)(=O)Nc1ccc([N+](=O)[O-])cc1Oc1ccccc1 [Nimesulide, nimesulide]
IC50 (B^0AT1 (SLC6A19) [1]): 10 to 100 µM

inhibition at 30 µM (B^0AT1 (SLC6A19) [2]): 8%
Compound: Cc1cc(Cl)cc(C)c1OCC(=O)NC(C)C [JX8, 2-(4-chloro-2,6-dimethylphenoxy)-N-isopropylacetamide]

IC50 (B^0AT1 (SLC6A19) [3]): 0.8 ± 0.1 µM
Compound: CCNC(=O)/C=C/c1cccc(Br)c1 [Cinromide, cinromide]

— PMC11341722 (Nature Communications, 2024)
